We go through 4 molecules from ChEMBL document CHEMBL4017501, “Paralog Specificity Determines Subcellular Distribution, Action Mechanism, and Anticancer Activity of TRAP1 Inhibitors” (J Med Chem, 2017).

Data set [1] has as its target T1, Heat shock protein 75 kDa, mitochondrial (Homo sapiens, UniProt Q12931).
T1 sequence (Q12931 whole entry): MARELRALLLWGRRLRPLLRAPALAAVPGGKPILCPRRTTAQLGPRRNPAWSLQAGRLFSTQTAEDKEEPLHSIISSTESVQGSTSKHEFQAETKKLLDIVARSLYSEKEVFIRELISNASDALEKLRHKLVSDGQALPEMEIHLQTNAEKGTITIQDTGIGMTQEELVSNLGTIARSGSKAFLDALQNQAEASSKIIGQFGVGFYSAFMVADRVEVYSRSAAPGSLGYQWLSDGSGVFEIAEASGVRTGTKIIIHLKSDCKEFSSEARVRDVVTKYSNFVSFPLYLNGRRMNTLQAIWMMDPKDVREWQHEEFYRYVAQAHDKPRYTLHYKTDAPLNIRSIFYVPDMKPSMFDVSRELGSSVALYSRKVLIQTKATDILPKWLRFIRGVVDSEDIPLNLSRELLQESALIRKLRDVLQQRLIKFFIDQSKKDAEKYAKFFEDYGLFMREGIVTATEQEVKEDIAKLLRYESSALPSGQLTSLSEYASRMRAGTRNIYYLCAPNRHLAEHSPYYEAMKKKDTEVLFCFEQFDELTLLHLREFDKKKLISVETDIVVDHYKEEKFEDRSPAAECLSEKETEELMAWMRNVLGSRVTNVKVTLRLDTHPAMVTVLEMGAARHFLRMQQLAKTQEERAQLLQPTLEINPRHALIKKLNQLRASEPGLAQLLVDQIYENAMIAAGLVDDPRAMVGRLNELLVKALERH
Nature of the data set: Inhibition of FITC3-labeled PU-H71 binding to recombinant human N-terminal His6-tagged TRAP1 (60 to 561 residues) expressed in Escherichia coli BL21(DE3) after 24 hrs by fluorescence polarization assay. Put shortly:
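Recombinant TRAP1 (100 nM) incubated with 10 nM 1-FITC3 probe and varying inhibitor concentrations for 24 h at 4 °C. Buffer: PBS-type salts with 1 mM DTT, 2 mM MgCl2, 0.1 mg/mL BSA, 0.05% NP40, pH 7.3. Polarization (mP) scaled to maximum and minimum values; mean ± SEM of two independent experiments.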
(In general: In fluorescence polarisation assays a small probe gives low polarisation when free and higher when bound to something large.)

Data set [2] deals with Heat shock protein HSP 90-alpha (Homo sapiens, UniProt P07900). Put plainly: Inhibition of FITC3-labeled PU-H71 binding to recombinant HSP90alpha (unknown origin) after 24 hrs by fluorescence polarization assay.
Data set [3] is described as follows: Cytotoxicity against human corneal cells assessed as reduction in cell viability at 5 to 20 uM after 24 hrs by MTT assay. The format is cell-based. Put shortly: (§1)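 Corneal cells kept in corneal medium; hepatocytes isolated from 8-week-old BALB/c mice and kept in M199/EBSS with 10% FBS. Cells given a range of drug concentrations for 24 h. MTT absorbance read at 595 nm and normalized to DMSO; two independent experiments in duplicate, mean ± SEM.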
(Tetrazolium assays rely on reduction of a dye to a coloured formazan, in cell work by metabolically active cells.)

For data set [4], the system named is PC-3. Put plainly: Induction of apoptosis in human PC3 cells assessed as late apoptotic cells at 20 uM after 24 hrs by Annexin V-FITC/propidium iodide staining based flow cytometry (reference value: 1.5%). The class given is functional. Background: A flow cytometer gives signals particle by particle.
Data set [5] deals with HeLa. Nature of the data set: Induction of apoptosis in human HeLa cells assessed as early apoptotic cells at 20 uM after 24 hrs by Annexin V-FITC/propidium iodide staining based flow cytometry (reference value: 3.9%). The class given is functional.
The subject of data set [6] is HeLa. Put plainly: Induction of apoptosis in human HeLa cells assessed as necrotic cells at 20 uM after 24 hrs by Annexin V-FITC/propidium iodide staining based flow cytometry (reference value: 0.7%). The class given is functional.
The subject of data set [7] is HeLa. Nature of the data set: Induction of apoptosis in human HeLa cells assessed as live cells at 20 uM after 24 hrs by Annexin V-FITC/propidium iodide staining based flow cytometry (reference value: 90.1%). The format is functional.
Data set [8] deals with PC-3. Put plainly: Induction of apoptosis in human PC3 cells assessed as live cells at 20 uM after 24 hrs by Annexin V-FITC/propidium iodide staining based flow cytometry (reference value: 97.4%). The class given is functional.
The test system of data set [9] is HeLa. Put plainly: Induction of apoptosis in human HeLa cells assessed as late apoptotic cells at 20 uM after 24 hrs by Annexin V-FITC/propidium iodide staining based flow cytometry (reference value: 5.3%). The class given is functional.
Data set [10] concerns Hepatocyte. Nature of the data set: Cytotoxicity against mouse primary hepatocytes assessed as reduction in cell viability at 5 to 20 uM after 24 hrs by MTT assay. The format is cell-based. Put shortly: as §1
Data set [11] has as its system PC-3. Put plainly: Induction of apoptosis in human PC3 cells assessed as early apoptotic cells at 20 uM after 24 hrs by Annexin V-FITC/propidium iodide staining based flow cytometry (reference value: 0.7%). The class given is functional.
Data set [12] concerns PC-3. Nature of the data set: Induction of apoptosis in human PC3 cells assessed as necrotic cells at 20 uM after 24 hrs by Annexin V-FITC/propidium iodide staining based flow cytometry (reference value: 0.2%). The format is functional.

The term IC50 denotes the midpoint of a concentration-inhibition curve. Take `COc1c(C)cnc(Cn2ncc3c(Cl)nc(N)nc32)c1C`: the results for the IC50 in data set [1] and in [2] were 0.138 µM and 0.097 µM, respectively.
On the same counts, the results for `Nc1nc(Cl)c2cc(C(=O)O)n(Cc3ccc4c(c3)OCO4)c2n1` are 8.43 µM and more than 10 µM.
Regarding `CCNC(=O)c1noc(-c2cc(C(C)C)c(O)cc2O)c1-c1ccc(CN2CCOCC2)cc1` [LUMINESPIB], the Activity entry in data set [3] is given as “Toxic”; in data set [4], 5%; in data set [5], 7.5%; in data set [6], 0.9%; in data set [7] it was 83%; in [8], 93.5%. Moreover, the Activity is on record as 8.6% in data set [9], “Toxic” in data set [10], 0.7% in data set [11] and 0.9% in data set [12].
As to `Nc1nc(Cl)c2cnn(Cc3ccc4c(c3)OCO4)c2n1`, the half-maximal inhibitory concentration (IC50) in data set [1] was found to be 6.34 µM; in data set [2] it was 8.93 µM.
